These results are taken from ChEMBL document CHEMBL5154910, “Preventing Influenza A Virus Infection by Mixed Inhibition of Neuraminidase and Hemagglutinin by Divalent Inhibitors” (J Med Chem, 2022).

Usually IC50 stands for the concentration that inhibits the measured activity by half.

For data set [1], the system named is Influenza A virus. The data set is described as follows: Antiviral activity against Influenza virus A/Netherlands/602/2009 assessed as inhibition of virus-LAMP1 binding at 10 uM by biolayer interferometry streptavidin sensor based assay. In kind it is functional, organism-based. A digest of the protocol: (§1)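 Biolayer interferometry was run at 30 °C in PBS with Ca/Mg, shaking at 1000 rpm. Streptavidin sensors were loaded to saturation with biotinylated LAMP1 carrying increased α2,6-linked sialic acids, then dipped into Neth09H1N1 virus mixed with variable compound concentrations. […] Controls had no compound, or OC only.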

For a further data set, the system named is MDCK-II. The data set is described as follows: Cytotoxicity against dog MDCK-II cells at 5 uM. The class given is toxicity, cell-based, Canis lupus familiaris. The method, boiled down:
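MDCK-II monolayers were exposed to compound at the highest tested concentration of 5 μM in Opti-MEM at 37 °C, 5% CO2, for 4 days. Cytotoxicity was judged by microscopic inspection.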

Data set [2] can be described thus: Inhibition of Influenza A virus (A/Anascrecca/Spain/1460/2008(H7N9)) recombinant Neuraminidase using MUNANA as substrate incubated for 60 mins by fluorescence based assay. The method, boiled down:
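Recombinant soluble tetrameric NA (N9 from A/Anascrecca/Spain/1460/2008 or N1 from A/Wisconsin/09/2013) was made in HEK293T cells and purified on Strep-Tactin. Compounds were serially diluted 1:2 in 50 mM Tris-HCl, 4 mM CaCl2, pH 6.0, with a fixed non-saturating amount of NA. MUNANA was added to 100 μM final, 37 °C for 60 min, then stopped with glycine/ethanol at pH 10.7. Fluorescence read at ex 340/em 490 nm; […].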

Data set [3] is described as follows: Inhibition of Influenza virus A/Netherlands/602/2009 Neuraminidase using MUNANA as substrate incubated for 60 mins by fluorescence based whole virus assay. The method, boiled down: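 Whole Neth09H1N1 virus served as the NA source in place of recombinant protein. Compounds were serially diluted 1:2 in 50 mM Tris-HCl, 4 mM CaCl2, pH 6.0, with a fixed non-saturating amount of virus. MUNANA was added to 100 μM final, 37 °C for 60 min, then stopped with 0.1 M glycine, 25% ethanol, pH 10.7. Fluorescence read at ex 340/em 490 nm; IC50 determined.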

In data set [4] the test system is Influenza A virus. Briefly: Inhibition of Influenza virus A/Netherlands/602/2009 hemagglutinin assessed as reduction of virus-LAMP1 binding in presence of oseltamivir carboxylate by biolayer interferometry. A digest of the protocol: as §1
(In general: In BLI a coated tip is dipped into the sample, and binding shifts an interference pattern.)

Calls of active or inactive are those of the source. No cut-off for these calls is given here.

Turning to `CC[C@@H](CCCCc1cn([C@H]2[C@H](O)[C@@H](O)[C@H](n3cc(-c4ccc(-c5cn([C@@H]6O[C@H](CO)[C@@H](n7cc(-c8cc(O)c(-c9cn([C@@H]%10O[C@H](CO)[C@@H](n%11cc(-c%12ccc(-c%13cn([C@@H]%14O[C@H](CO)[C@@H](n%15cc(CCCC[C@H](CC)O[C@@H]%16OC(C(=O)O)=C[C@H](O)[C@H]%16NC(C)=O)nn%15)[C@H](O)[C@H]%14O)nn%13)cc%12)nn%11)[C@H](O)[C@H]%10O)nn9)cc8O)nn7)[C@H](O)[C@H]6O)nn5)cc4)nn3)O[C@@H]2CO)nn1)O[C@@H]1OC(C(=O)O)=C[C@H](N)[C@H]1NC(C)=O`, the inhibition result in the data set with Influenza A virus [1] was “Active”. The Activity entry in the data set with MDCK-II is reported as “Non-Toxic”.

For `CCC(CC)O[C@@H]1OC(C(=O)O)=C[C@H](O)[C@H]1NC(C)=O`, in data set [2], the IC50 was 470 nM.

Turning to `CC[C@@H](CCCCc1cn([C@H]2[C@H](OC(C)=O)[C@@H](OC(C)=O)[C@H](n3cc(CCCC[C@H](CC)O[C@@H]4OC(C(=O)O)=C[C@H](O)[C@H]4NC(C)=O)nn3)O[C@@H]2CO)nn1)O[C@@H]1OC(C(=O)O)=C[C@H](O)[C@H]1NC(C)=O`, the IC50 was 5200 nM in data set [2] and 1500 nM in data set [3]. The Activity entry with MDCK-II was “Non-Toxic”.

Turning to `CC[C@@H](CCCCc1cn([C@H]2[C@H](O)[C@@H](O)[C@H](n3cc(-c4ccc(-c5cn([C@@H]6O[C@H](CO)[C@@H](n7cc(CCCC[C@H](CC)O[C@@H]8OC(C(=O)O)=C[C@H](O)[C@H]8NC(C)=O)nn7)[C@H](O)[C@H]6O)nn5)cc4)nn3)O[C@@H]2CO)nn1)O[C@@H]1OC(C(=O)O)=C[C@H](O)[C@H]1NC(C)=O`, the results for the concentration for half-maximal inhibition (IC50) in data set [2] and in data set [3] were 3300 nM and 80 nM, respectively. Besides, the inhibition result with Influenza A virus [1] is “Active”. For the same molecule, the Activity entry with MDCK-II is recorded as “Non-Toxic”.

Consider `CC[C@@H](CCCCc1cn([C@H]2[C@H](O)[C@@H](O)[C@H](n3cc(-c4ccc(-c5cn([C@H]6[C@H](O)[C@@H](O)[C@H](n7cc(-c8ccc(-c9cn([C@@H]%10O[C@H](CO)[C@@H](n%11cc(CCCC[C@H](CC)O[C@@H]%12OC(C(=O)O)=C[C@H](O)[C@H]%12NC(C)=O)nn%11)[C@H](O)[C@H]%10O)nn9)cc8)nn7)O[C@@H]6CO)nn5)cc4)nn3)O[C@@H]2CO)nn1)O[C@@H]1OC(C(=O)O)=C[C@H](O)[C@H]1NC(C)=O`, for which the inhibition entry in the data set on Influenza A virus [1] and in the data set with Influenza A virus [4] was “Active” throughout. The Activity result in the data set on MDCK-II is “Non-Toxic”.

For the molecule `C#CCCC[C@H](CC)O[C@@H]1CC(C(=O)O)=C[C@H](O)[C@H]1NC(C)=O`, in data set [2], the IC50 was found to be 2900 nM. Also, the inhibition entry in the data set with Influenza A virus [1] was “Active”. Also, the Activity entry in the data set on MDCK-II is “Non-Toxic”.

Consider `C#CCCCC[C@@H](CC)O[C@@H]1OC(C(=O)O)=C[C@H](O)[C@H]1NC(C)=O`, for which the 50% inhibitory concentration (IC50) in data set [2] was found to be 28200 nM.

As to `CC[C@@H](CCCCc1cn([C@H]2[C@H](OC(C)=O)[C@@H](OC(C)=O)[C@H](n3cc(CCCC[C@H](CC)O[C@@H]4OC(C(=O)O)=C[C@H](O)[C@H]4NC(C)=O)nn3)O[C@@H]2COC(C)=O)nn1)O[C@@H]1OC(C(=O)O)=C[C@H](O)[C@H]1NC(C)=O`, the Activity entry in the data set with MDCK-II was “Non-Toxic”.

As for `CCC(CC)O[C@@H]1C=C(C(=O)O)C[C@H](N)[C@H]1NC(C)=O` [OSELTAMIVIR CARBOXYLATE], the Activity result with MDCK-II is listed as “Non-Toxic”.
